From ChEMBL document CHEMBL1123588, “Synthesis and antisecretory and antiulcer activities of derivatives and analogues of 2-(2-pyridyl)tetrahydrothiophene-2-carbothioamide” (1987)

Key:
Rattus norvegicus [1] = experiment: Antisecretory activity against histamine stimulated gastric acid secretion in Shay rats by peroral administration of 30 mg /kg was determined: activity not statistically significant; type: functional; settings: Stomach, po
Method in brief: (§1)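 Female OFA rats, 150–175 g, six per group, fasted 24 h with water allowed. Dose given orally in 10% gum arabic (5 mL/kg) 1 h before histamine 100 mg/kg sc. Promethazine 10 mg/kg ip 30 min before histamine; pylorus ligated under chloral hydrate 30 min after. Juice collected 2 h, titrated with 0.1 N NaOH. Acid output compared with controls by Student's t test.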

Rattus norvegicus [2] = experiment: Antiulcer activity against restraint-induced gastric erosions in rats, following 100 mg/kg p.o. administration.; type: functional, Stomach; settings: route oral
Method in brief: (§2)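 Restraint-stress erosions (Rossi): female OFA rats, 150–175 g, six per group, fasted 24 h. Oral dose in 10% gum arabic (5 mL/kg) 1 h before restraint in wire-netting cages. Rats killed 24 h later and gastric mucosal erosions assessed. A rat counted protected with no erosion; read-out is % protected rats.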

Rattus norvegicus [3] = species on record: Rattus norvegicus; experiment: Antisecretory activity against histamine stimulated gastric acid secretion in Shay rats expressed as ED50; type: functional; settings: Stomach
Method in brief: (§3)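 Histamine-stimulated Shay rats: females (OFA, 150–175 g, n=6/group), fasted 24 h. Oral dosing in 10% gum arabic, 1 h pre-histamine (100 mg/kg sc), promethazine 10 mg/kg ip pretreatment. Pylorus ligation under chloral hydrate; 2 h gastric juice titrated with 0.1 N NaOH. Lower doses tested when 30 mg/kg gave >80% inhibition; ED50 from regression line.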

Rattus norvegicus [4] = experiment: Antiulcer activity by protection of restraint-induced gastric erosions in rats, by using the technique of Rossi was determined at peroral dose of 4.5 mg/kg; type: functional, Stomach; settings: route oral; method in brief: as §2
Rattus norvegicus [5] = species on record: Rattus norvegicus; experiment: Antiulcer activity against histamine stimulated gastric acid secretion in Shay rats expressed as ED50; type: functional; settings: Stomach
Rattus norvegicus [6] = species on record: Rattus norvegicus; experiment: Antisecretory activity against histamine stimulated gastric acid secretion in Shay rats expressed as ED50 value ranges from (0.1-1.3); type: functional; settings: Stomach; method in brief: as §3
Rattus norvegicus [7] = species on record: Rattus norvegicus; experiment: Antisecretory activity against histamine stimulated gastric acid secretion in Shay rats expressed as ED50 value ranges from (1.7-17.4); type: functional; settings: Stomach; method in brief: as §3
Rattus norvegicus [8] = experiment: Antisecretory activity against histamine stimulated gastric acid secretion in Shay rats by peroral administration of 30 mg /kg was determined; type: functional; settings: Stomach, po; method in brief: as §1
Rattus norvegicus [9] = experiment: Antiulcer activity by protection of restraint-induced gastric erosions in rats, by using the technique of Rossi was determined at peroral dose of 10 mg/kg; type: functional, Stomach; settings: route oral; method in brief: as §2
Rattus norvegicus [10] = species on record: Rattus norvegicus; experiment: Antisecretory activity against histamine stimulated gastric acid secretion in Shay rats expressed as ED50 value ranges from (1-2.6); type: functional; settings: Stomach; method in brief: as §3
Rattus norvegicus [11] = species on record: Rattus norvegicus; experiment: Antisecretory activity against histamine stimulated gastric acid secretion in Shay rats expressed as ED50 value ranges from (1.3-7.1); type: functional; settings: Stomach; method in brief: as §3
Rattus norvegicus [12] = species on record: Rattus norvegicus; experiment: Antisecretory activity against histamine stimulated gastric acid secretion in Shay rats expressed as ED50 value ranges from (0.8-2.8); type: functional; settings: Stomach; method in brief: as §3

Compound | inhibition in vivo at 30 mg/kg (Rattus norvegicus [1]) [%] | Protection (Rattus norvegicus [2]) [%] | ED50 (Rattus norvegicus [3]) [mg/kg] | other results
OCC/N=C(\S)C1(c2ccccn2)CCCS1 (stereo not drawn) | 25 | 16 | > 30 | –
CN(C)CC/N=C(\S)C1(c2ccccn2)CCCS1 (stereo not drawn) | 0 | 16 | > 30 | –
N/N=C(\S)C1(c2ccccn2)CCCS1 (stereo not drawn) | 0 | 0 | > 30 | –
CNC(=S)C1(c2ccccn2)CCCS1 (stereo not drawn) [PICARTAMIDE] | – | – | – | Protection (Rattus norvegicus [4]): 50%; ED50 (Rattus norvegicus [5]): 5.9 mg/kg; ED50 (Rattus norvegicus [6]): 0.4 mg/kg
NC(=S)C1(c2ccccn2)SCCCS1 | – | 100 | 2.8 | –
CN(C)CCC/N=C(\S)C1(c2ccccn2)CCCS1 (stereo not drawn) | 0 | 0 | > 30 | –
N=C(S)C(c1ccccc1)c1ccccn1 (stereo not drawn) | – | – | – | ED50 (Rattus norvegicus [7]): 5.5 mg/kg
Cc1cccc(C2(C(=N)S)CCCS2)n1 (stereo not drawn) | – | 100 | < 30 | inhibition in vivo at 30 mg/kg (Rattus norvegicus [8]): 71%
S=C(N1CCOCC1)C1(c2ccccn2)CCCS1 (stereo not drawn) | – | 83 | ≤ 30 | inhibition in vivo at 30 mg/kg (Rattus norvegicus [8]): 54%
CC/N=C(\S)C1(c2ccccn2)CCCS1 (stereo not drawn) | – | – | – | Protection (Rattus norvegicus [9]): 50%; ED50 (Rattus norvegicus [10]): 1.6 mg/kg
C/N=C(\S)C1(c2ccc3ccccc3n2)CCCS1 (stereo not drawn) | – | 100 | – | ED50 (Rattus norvegicus [11]): 3 mg/kg
C=CCNC(=S)C1(c2ccccn2)CCCS1 (stereo not drawn) | 20 | 0 | > 30 | –
C/N=C(\S)C1(c2ccncc2)CCCS1 (stereo not drawn) | – | 83 | ≤ 30 | inhibition in vivo at 30 mg/kg (Rattus norvegicus [8]): 53%
CNC(=S)C1(c2cccc(C)n2)CCCS1 (stereo not drawn) [LUCARTAMIDE] | – | – | – | Protection (Rattus norvegicus [9]): 50%; ED50 (Rattus norvegicus [12]): 1.5 mg/kg
C/N=C(\S)C1(c2cccnc2)CCCS1 (stereo not drawn) | – | 100 | ≥ 30 | inhibition in vivo at 30 mg/kg (Rattus norvegicus [8]): 49%
S=C(N1CCCCC1)C1(c2ccccn2)CCCS1 (stereo not drawn) | 30 | 83 | – | –
C/N=C(\S)C1(c2ccccn2)SCCCS1 | – | – | 5.7 | Protection (Rattus norvegicus [9]): 50%
